# From ChEMBL document CHEMBL1155462, “Structure-activity relationship for thiohydantoin androgen receptor antagonists for castration-resistant prostate cancer (CRPC)” (J Med Chem, 2010)
# Calls of active or inactive are those of the source. The calls are words filed in the database; no cut-off is given here.
# Experiments:
# [1] = system: LNCaP; assay: Inhibition of prostate specific antigen expression in human LNCAP cells at 0.625 to 5 uM in presence of fetal bovine serum; type: functional, cell-based
# [2] = system: LNCaP; assay: Inhibition of prostate specific antigen expression in human LNCAP cells at 0.625 to 20 uM in presence of fetal bovine serum; type: functional, cell-based
# [3] = system: LNCaP; assay: Inhibition of prostate specific antigen expression in human LNCAP cells at 100 to 1000 nM in presence of fetal bovine serum; type: functional, cell-based
# [4] = biological target: T1, Androgen receptor (Rattus norvegicus) (UniProt P15207); assay: Antagonist activity at androgen receptor in rat prostate gland at 1.25 to 10 uM by luciferase reporter gene assay; type: functional, tissue-based
# T1 sequence (whole entry): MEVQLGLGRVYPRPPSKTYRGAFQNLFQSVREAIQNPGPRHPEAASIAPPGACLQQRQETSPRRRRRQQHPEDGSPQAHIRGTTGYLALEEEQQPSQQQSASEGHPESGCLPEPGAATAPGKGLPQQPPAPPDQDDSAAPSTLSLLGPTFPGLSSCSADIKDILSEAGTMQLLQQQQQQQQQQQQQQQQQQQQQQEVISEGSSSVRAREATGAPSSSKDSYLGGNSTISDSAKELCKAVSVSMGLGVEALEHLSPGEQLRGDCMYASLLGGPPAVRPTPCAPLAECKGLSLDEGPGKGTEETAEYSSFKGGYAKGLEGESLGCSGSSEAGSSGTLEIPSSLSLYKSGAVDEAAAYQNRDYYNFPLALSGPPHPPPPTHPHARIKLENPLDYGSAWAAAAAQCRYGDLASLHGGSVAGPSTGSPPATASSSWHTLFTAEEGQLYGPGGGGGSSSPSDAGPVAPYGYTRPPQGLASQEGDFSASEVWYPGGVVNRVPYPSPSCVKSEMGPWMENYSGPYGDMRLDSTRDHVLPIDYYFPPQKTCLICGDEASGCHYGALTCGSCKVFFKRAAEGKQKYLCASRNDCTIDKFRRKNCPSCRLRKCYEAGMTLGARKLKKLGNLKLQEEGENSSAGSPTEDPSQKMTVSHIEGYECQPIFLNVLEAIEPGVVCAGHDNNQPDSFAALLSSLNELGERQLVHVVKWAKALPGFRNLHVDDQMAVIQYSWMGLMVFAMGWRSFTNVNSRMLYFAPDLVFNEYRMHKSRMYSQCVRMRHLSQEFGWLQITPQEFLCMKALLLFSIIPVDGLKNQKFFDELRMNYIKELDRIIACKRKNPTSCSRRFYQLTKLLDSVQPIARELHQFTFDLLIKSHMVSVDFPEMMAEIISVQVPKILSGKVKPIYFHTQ
# [5] = system: LNCaP; assay: Inhibition of prostate specific antigen expression in human LNCAP cells at 1.25 to 10 uM in presence of fetal bovine serum; type: functional, cell-based
# [6] = biological target: T1, Androgen receptor (Rattus norvegicus); assay: Antagonist activity at androgen receptor in rat prostate gland at 0.625 to 20 uM by luciferase reporter gene assay; type: functional, tissue-based
# [7] = system: LNCaP; assay: Inhibition of prostate specific antigen secretion in human LNCAP cells expressing androgen receptor at 1.25 to 10 uM in presence of charcoal stripped serum; type: functional, cell-based
# Outline: (§1)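 LNCaP/AR cells were made by viral infection with an AR cDNA to express 3–5 fold higher AR levels, mimicking CRPC. They were assayed in charcoal-stripped serum to mimic androgen depletion. Read-out was PSA level, with DMSO as the vehicle.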
# [8] = system: LNCaP; assay: Inhibition of prostate specific antigen expression in human LNCAP cells in presence of fetal bovine serum; type: functional, cell-based
# [9] = system: LNCaP; assay: Inhibition of prostate specific antigen secretion in human LNCAP cells expressing androgen receptor at 100 to 1000 nM in presence of charcoal stripped serum; type: functional, cell-based; outline: as §1
structure (smiles),measurement,setting,value
Cc1ccc(N2C(=S)N(c3ccc(C#N)c(C(F)(F)F)c3)C(=O)C2(C)CF)cc1 (stereo not drawn),Activity,[1],Active
Cc1ccc(N2C(=S)N(c3ccc(C#N)c(C(F)(F)F)c3)C(=O)C23CCN(C)CC3)cc1,Activity,[2],inactive
Cc1ccc(N2C(=S)N(c3ccc(C#N)c(C(F)(F)F)c3)C(=N)C2(C)C)cc1,Activity,[1],Active
CN(C)C(=O)CCCc1ccc(N2C(=S)N(c3ccc(C#N)c(C(F)(F)F)c3)C(=O)C23CCC3)cc1,Activity,[3],Active
Cc1ccc(N2C(=S)N(c3ccc(C#N)c(C(F)(F)F)c3)C(=O)C23CCCCCC3)cc1,Activity,[2],inactive
N#Cc1ccc(N2C(=O)C3(CCC3)N(c3ccc(O)cc3F)C2=S)cc1C(F)(F)F,Activity,[4],Active
Cc1ccc(N2/C(=N/c3ccc(C#N)c(C(F)(F)F)c3)S/C(=N\C(=S)Nc3ccc(C#N)c(C(F)(F)F)c3)C2(C)C)cc1,Activity,[5],Active
same,Activity,[4],Active
CC1(C)C(=O)N(c2ccc(C#N)c(C(F)(F)F)c2)C(=S)N1CCCCO,Activity,[2],Active
same,Activity,[5],Active
Cc1ccc(N2C(=S)N(c3ccc(C#N)c(C(F)(F)F)c3)/C(=N\C(=S)Nc3ccc(C#N)c(C(F)(F)F)c3)C23CCC3)cc1,Activity,[5],Active
same,Activity,[4],Active
CCC1(C)C(=O)N(c2ccc(C#N)c(C(F)(F)F)c2)C(=S)N1c1ccc(C)cc1 (stereo not drawn),Activity,[6],inactive
Cc1ccc(N2CC(=O)N(c3ccc(C#N)c(C(F)(F)F)c3)C2=S)cc1,Activity,[6],inactive
Cc1ccc(N2C(=S)N(c3ccc(C#N)c(C(F)(F)F)c3)C(=O)C23CCCCC3)cc1,Activity,[2],inactive
N#Cc1ccc(N2C(=O)C3(CCC3)N(c3ccc(CCCC(N)=O)cc3)C2=S)cc1C(F)(F)F,inhibition,[7],Active
Cc1ccc(N2C(=S)N(c3ccc(C#N)c(C(F)(F)F)c3)/C(=N\C(=S)Nc3ccccc3)C23CCC3)cc1,Activity,[5],Active
same,Activity,[4],Active
CNC(=O)c1ccc(N2C(=S)N(c3ccc(C#N)c(C(F)(F)F)c3)C(=O)C23CCC3)cc1,Activity,[4],Active
Cc1ccc(N2C(=S)N(c3ccc(C#N)c(C(F)(F)F)c3)C(=O)C23CCCC3)cc1,Activity,[2],Active
same,Activity,[5],Active
CCC1(CC)C(=O)N(c2ccc(C#N)c(C(F)(F)F)c2)C(=S)N1c1ccc(C)cc1,Activity,[6],inactive
CC(O)c1ccc(N2C(=S)N(c3ccc(C#N)c(C(F)(F)F)c3)C(=O)C23CCC3)cc1 (stereo not drawn),IC50,[8],200 nM
CC1(C)C(=O)N(c2ccc(C#N)c(C(F)(F)F)c2)C(=S)N1CCCCCCCN=[N+]=[N-],Activity,[2],Active
Cc1ccc(N2/C(=N/c3ccc(C#N)c(C(F)(F)F)c3)S/C(=N\C(=S)Nc3ccc(C#N)c(C(F)(F)F)c3)C23CCC3)cc1,Activity,[5],Active
same,Activity,[4],Active
CS(=O)(=O)c1ccc(N2C(=S)N(c3ccc(C#N)c(C(F)(F)F)c3)C(=O)C23CCC3)cc1,Activity,[4],Active
N#Cc1ccc(N2C(=O)C3(CCC3)N(c3ccc(C=O)cc3)C2=S)cc1C(F)(F)F,IC50,[8],200 nM
CCC1(C)C(=O)N(c2ccc(C)cc2)C(=S)N1c1ccc(C#N)c(C(F)(F)F)c1 (stereo not drawn),Activity,[6],inactive
CC1(C)C(=O)N(c2ccc(C#N)c(C(F)(F)F)c2)C(=S)N1c1ccc(N)cc1,Activity,[2],Active
same,Activity,[6],Active
N#Cc1ccc(N2C(=O)C3(CCC3)N(c3ccc(CCC(=O)NCCO)cc3)C2=S)cc1C(F)(F)F,inhibition,[7],Active
N#Cc1ccc(N2C(=O)C3(CCC3)N(c3ccc(/C=C/C(N)=O)cc3)C2=S)cc1C(F)(F)F,IC50,[8],100 nM
CS(=O)(=O)N1CCN(c2ccc(N3C(=S)N(c4ccc(C#N)c(C(F)(F)F)c4)C(=O)C34CCC4)cc2)CC1,inhibition,[7],Active
N#CCCCc1ccc(N2C(=S)N(c3ccc(C#N)c(C(F)(F)F)c3)C(=O)C23CCC3)cc1,Activity,[3],Active
CC1(C)C(=O)N(c2ccc(C#N)c(C(F)(F)F)c2)C(=S)N1CCCCCN=[N+]=[N-],Activity,[2],Active
CC1(C)C(=S)N(c2ccc(C#N)c(C(F)(F)F)c2)C(=S)N1c1ccc(O)cc1,Activity,[1],Active
CC1(C)C(=O)N(c2ccc(C#N)c(C(F)(F)F)c2)C(=S)N1c1ccc(C(F)(F)F)cc1,Activity,[5],Active
CCC1C(=O)N(c2ccc(C#N)c(C(F)(F)F)c2)C(=S)N1c1ccc(C)cc1 (stereo not drawn),Activity,[6],inactive
CNC(=O)c1ccc(N2C(=S)N(c3ccc(C#N)c(C(F)(F)F)c3)C(=O)C2(C)C)cc1,Activity,[4],Active
N#Cc1ccc(N2C(=O)C3(CCC3)N(c3ccc(N4CCNCC4)cc3)C2=S)cc1C(F)(F)F,inhibition,[7],Active
CC1(C)C(=O)N(c2ccc(C#N)c(C(F)(F)F)c2)C(=S)N1c1ccc(N=[N+]=[N-])cc1,Activity,[2],Active
same,Activity,[6],Active
N#Cc1ccc(N2C(=O)C3(CCC3)N(c3ccccc3C(=O)O)C2=S)cc1C(F)(F)F,Activity,[1],inactive
CC1(C)C(=O)N(c2ccc(C#N)c(C(F)(F)F)c2)C(=O)N1c1ccc(O)cc1,Activity,[1],Active
same,Activity,[4],Active
Cc1ccc(N2C(=S)N(c3ccc(C#N)c(C(F)(F)F)c3)C(=N)C23CCC3)cc1,Activity,[5],Active
same,Activity,[1],Active
CNC(=O)CCc1ccc(N2C(=S)N(c3ccc(C#N)c(C(F)(F)F)c3)C(=O)C23CCC3)cc1,inhibition,[7],Active
Cc1ccc(N2C(=S)N(c3ccc(C#N)c(C(F)(F)F)c3)C(=O)C2C)cc1 (stereo not drawn),Activity,[6],inactive
C/N=C1\N(c2ccc(C#N)c(C(F)(F)F)c2)C(=S)N(c2ccc(C)cc2)C12CCC2,Activity,[5],Active
same,Activity,[4],Active
COC(=O)c1ccc(N2C(=S)N(c3ccc(C#N)c(C(F)(F)F)c3)C(=O)C2(C)C)cc1,Activity,[4],Active
N#Cc1ccc(N2C(=O)C3(CCC3)N(c3ccc(/C=C/CO)cc3)C2=S)cc1C(F)(F)F,IC50,[8],100 nM
CC1(C)C(=O)N(c2ccc(C#N)c(C(F)(F)F)c2)C(=S)N1c1ccccc1,Activity,[2],Active
same,Activity,[6],Active
CC1(C)C(=O)N(c2ccc(C#N)c(C(F)(F)F)c2)C(=S)N1c1ccc(O)cc1,Activity,[2],Active
same,Activity,[1],Active
same,Activity,[6],Active
Cc1ccc(N2C(=S)N(c3ccc(C#N)c(C(F)(F)F)c3)/C(=N\C(=S)Nc3ccc(C#N)c(C(F)(F)F)c3)C2(C)C)cc1,Activity,[5],Active
same,Activity,[4],Active
CC/N=C1\N(c2ccc(C#N)c(C(F)(F)F)c2)C(=S)N(c2ccc(C)cc2)C1(C)C,Activity,[5],Active
same,Activity,[4],Active
Cc1ccc(N2C(=S)N(c3ccc(C#N)c(C(F)(F)F)c3)C(=O)C23CCCCCCC3)cc1,Activity,[2],inactive
Cc1ccc(N2C(=S)N(c3ccc(C#N)c(C(F)(F)F)c3)C(=O)C2(CCl)CCl)cc1,Activity,[1],inactive
N#Cc1ccc(N2C(=O)C3(CCC3)N(c3ccc(-c4ccccc4)cc3)C2=S)cc1C(F)(F)F,Activity,[5],Active
CCC1(CC)C(=O)N(c2ccc(C)cc2)C(=S)N1c1ccc(C#N)c(C(F)(F)F)c1,Activity,[6],inactive
N#Cc1ccc(N2C(=O)C3(CCC3)N(c3ccc(CCC(N)=O)cc3)C2=S)cc1C(F)(F)F,inhibition,[7],Active
N#Cc1ccc(N2C(=O)C3(CCC3)N(c3ccc(CO)cc3)C2=S)cc1C(F)(F)F,IC50,[8],200 nM
N#Cc1ccc(N2C(=O)C3(CCC3)N(c3ccc(O)cc3)C2=S)cc1C(F)(F)F,Activity,[5],Active
Cc1ccccc1N1C(=S)N(c2ccc(C#N)c(C(F)(F)F)c2)C(=O)C12CCC2,Activity,[1],Active
CNC(=O)c1ccc(N2C(=S)N(c3ccc(C#N)c(C(F)(F)F)c3)C(=O)C2(C)C)cc1F,Activity,[9],Active
CCCC1C(=O)N(c2ccc(C#N)c(C(F)(F)F)c2)C(=S)N1c1ccc(C)cc1 (stereo not drawn),Activity,[6],inactive
CC1(C)C(=O)N(c2ccc(C#N)c(C(F)(F)F)c2)C(=S)N1CCCCCCN=[N+]=[N-],Activity,[2],Active
CC1(C)C(=O)N(c2ccc(C#N)c(C(F)(F)F)c2)C(=S)N1CCCN=[N+]=[N-],Activity,[2],Active
Cc1ccc(N2C(=S)N(c3ccc(C#N)c(C(F)(F)F)c3)/C(=N\C(=S)Nc3ccc(C#N)c(C(F)(F)F)c3)C2(C)CF)cc1 (stereo not drawn),Activity,[5],Active
same,Activity,[4],Active
CNC(=O)c1ccc(N2C(=S)N(c3ccc(C#N)c(C(F)(F)F)c3)C(=O)C23CCCC3)cc1F,Activity,[9],Active
